ChEMBL document CHEMBL2034938, “Convenient synthesis of novel geiparvarin analogs with potential anti-cancer activity via click chemistry” (Eur J Med Chem, 2012)

Legend:
MDA-MB-231 = experiment: Cytotoxicity against human MDA-MB-231 cells by after 48 hrs by MTT assay; type: functional, cell-based; conditions: MDA-MB-231, 48 h
Outline: (§1)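 MTT assay; cell lines obtained from Shanghai Institute of Biological Sciences, CAS. Compounds in DMSO stock (10 g/L), diluted in medium just before use. Cells seeded at 8000/well; compound added 24 h later, in duplicate. After 48 h at 37 °C, 5% CO₂, MTT (5 mg/mL in PBS) added for 4 h. Formazan dissolved in DMSO; absorbance read at 570 nm. IC50 taken as the concentration giving 50% growth inhibition.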

A549 [1] = experiment: Cytotoxicity against human A549 cells by after 48 hrs by MTT assay; type: functional, cell-based; conditions: A549, 48 h; outline: as §1
SGC-7901 = experiment: Cytotoxicity against human SGC7901 cells by after 48 hrs by MTT assay; type: functional, cell-based; conditions: SGC-7901, 48 h; outline: as §1
HeLa = experiment: Cytotoxicity against human HeLa cells by after 48 hrs by MTT assay; type: functional, cell-based; outline: as §1
SW480 = experiment: Cytotoxicity against human SW480 cells by after 48 hrs by MTT assay; type: functional, cell-based; conditions: SW480, 48 h; outline: as §1
[2] = Cytotoxicity against human QGY7701 cells by after 48 hrs by MTT assay; type: functional, cell-based; conditions: QGY7701, 48 h; outline: as §1
[3] = Cytotoxicity against human L02 cells by after 48 hrs by MTT assay; type: cell-based; conditions: L02, 48 h; outline: as §1
A549 [4] = experiment: Induction of apoptosis in human A549 cells assessed as late apoptotic cells at 4 uM after 48 hrs by annexinV/propidium iodide staining-based flow cytometric analysis (reference value: 0.16%); type: functional
A549 [5] = experiment: Induction of apoptosis in human A549 cells assessed as viable cells at 4 uM after 48 hrs by annexinV/propidium iodide staining-based flow cytometric analysis ( Rvb = 95.96%); type: functional; conditions: A549, 48 h, read-out: Activity
A549 [6] = experiment: Induction of apoptosis in human A549 cells assessed as necrotic cells at 8 uM after 48 hrs by annexinV/propidium iodide staining-based flow cytometric analysis (reference value: 3.72%); conditions: A549, 48 h
A549 [7] = experiment: Induction of apoptosis in human A549 cells assessed as necrotic cells at 4 uM after 48 hrs by annexinV/propidium iodide staining-based flow cytometric analysis (reference value: 3.72%); conditions: A549, 48 h
A549 [8] = experiment: Induction of apoptosis in human A549 cells assessed as late apoptotic cells at 8 uM after 48 hrs by annexinV/propidium iodide staining-based flow cytometric analysis (reference value: 0.16%); type: functional
A549 [9] = experiment: Induction of apoptosis in human A549 cells assessed as late apoptotic cells at 2 uM after 48 hrs by annexinV/propidium iodide staining-based flow cytometric analysis (reference value: 0.16%); type: functional
A549 [10] = experiment: Induction of apoptosis in human A549 cells assessed as early apoptotic cells at 4 uM after 48 hrs by annexinV/propidium iodide staining-based flow cytometric analysis ( Rvb = 0.15%); type: functional
A549 [11] = experiment: Induction of apoptosis in human A549 cells assessed as early apoptotic cells at 2 uM after 48 hrs by annexinV/propidium iodide staining-based flow cytometric analysis ( Rvb = 0.15%); type: functional
A549 [12] = experiment: Induction of apoptosis in human A549 cells assessed as necrotic cells at 2 uM after 48 hrs by annexinV/propidium iodide staining-based flow cytometric analysis (reference value: 3.72%); conditions: A549, 48 h
A549 [13] = experiment: Induction of apoptosis in human A549 cells assessed as viable cells at 8 uM after 48 hrs by annexinV/propidium iodide staining-based flow cytometric analysis ( Rvb = 95.96%); type: functional; conditions: A549, 48 h, read-out: Activity
A549 [14] = experiment: Induction of apoptosis in human A549 cells assessed as viable cells at 2 uM after 48 hrs by annexinV/propidium iodide staining-based flow cytometric analysis ( Rvb = 95.96%); type: functional; conditions: A549, 48 h, read-out: Activity
A549 [15] = experiment: Induction of apoptosis in human A549 cells assessed as viable cells at 1 uM after 48 hrs by annexinV/propidium iodide staining-based flow cytometric analysis ( Rvb = 95.96%); type: functional; conditions: A549, 48 h, read-out: Activity
A549 [16] = experiment: Induction of apoptosis in human A549 cells assessed as late apoptotic cells at 1 uM after 48 hrs by annexinV/propidium iodide staining-based flow cytometric analysis (reference value: 0.16%); type: functional
A549 [17] = experiment: Induction of apoptosis in human A549 cells assessed as early apoptotic cells at 8 uM after 48 hrs by annexinV/propidium iodide staining-based flow cytometric analysis ( Rvb = 0.15%); type: functional
A549 [18] = experiment: Induction of apoptosis in human A549 cells after 48 hrs by annexinV/propidium iodide staining-based flow cytometric analysis; type: functional, cell-based
A549 [19] = experiment: Induction of apoptosis in human A549 cells assessed as early apoptotic cells at 1 uM after 48 hrs by annexinV/propidium iodide staining-based flow cytometric analysis ( Rvb = 0.15%); type: functional

Compound | IC50 (MDA-MB-231) [µM] | IC50 (A549 [1]) [µM] | IC50 (SGC-7901) [µM] | IC50 (HeLa) [µM] | IC50 (SW480) [µM] | IC50 [2] [µM] | IC50 [3] [µM] | also measured
Cc1cccc(Cn2cc(COc3ccc4c(=O)ccoc4c3)nn2)c1 | 16 | 20.3 | > 100 | > 100 | 11.7 | 22.4 | > 300 | 
O=c1ccoc2cc(OCc3cn(Cc4ccccc4Br)nn3)ccc12 | > 100 | > 100 | > 100 | 14.5 | > 100 | > 100 | > 300 | 
O=c1ccoc2cc(OCc3cn(Cc4ccc([N+](=O)[O-])cc4)nn3)ccc12 |  | > 100 | > 100 | 25.7 | 19.3 | > 100 | > 300 | 
O=c1ccoc2cc(OCc3cn(Cc4ccc(Cl)cc4)nn3)ccc12 | > 100 | > 100 | > 100 | 37.6 | > 100 | 41.7 | > 300 | 
O=c1ccoc2cc(OCc3cn(Cc4ccc(Br)cc4)nn3)ccc12 | > 100 | > 100 | > 100 | > 100 | 37.5 | 96.4 | > 300 | 
N#Cc1ccc(Cn2cc(COc3ccc4c(=O)ccoc4c3)nn2)cc1 | > 100 | > 100 | > 100 | > 100 | > 100 | > 100 | > 300 | 
Cc1ccc(Cn2cc(COc3ccc4c(=O)ccoc4c3)nn2)cc1 | > 100 | 50.7 | > 100 | > 100 | 10.4 | 68.5 | > 300 | 
O=c1ccoc2cc(OCc3cn(Cc4ccc(Cl)cc4Cl)nn3)ccc12 | > 100 | 5.26 | > 100 | 80.6 | > 100 | 13.3 | > 300 | Activity (A549 [4]): 3.55%; viability at 4 µM (A549 [5]): 65.8%; necrotic cells at 8 µM (A549 [6]): 1.64%; necrotic cells at 4 µM (A549 [7]): 2.19%; Activity (A549 [8]): 3.33%; Activity (A549 [9]): 3.56%; Activity (A549 [10]): 28.45%; Activity (A549 [11]): 17.62%; necrotic cells at 2 µM (A549 [12]): 2.42%; viability at 8 µM (A549 [13]): 65.3%; viability at 2 µM (A549 [14]): 76.4%; viability at 1 µM (A549 [15]): 88.4%; Activity (A549 [16]): 2.31%; Activity (A549 [17]): 29.73%; Activity (A549 [18]): Dose-dependent effect; Activity (A549 [19]): 7.13%
O=c1ccoc2cc(OCc3cn(Cc4ccccc4F)nn3)ccc12 |  | 10.8 | > 100 | > 100 | 11.4 | 36.9 | > 300 | 
O=c1[nH]cc(F)c(=O)[nH]1 [FLUOROURACIL] |  |  | 6.04 |  |  |  | 46.6 | 
C/C(=C\COc1ccc2ccc(=O)oc2c1)C1=CC(=O)C(C)(C)O1 [GEIPARVARIN] | 9.88 | 18 | 7.59 | 9.09 | 20.3 | 17.7 | > 300 | Activity (A549 [4]): 4.27%; viability at 4 µM (A549 [5]): 71.7%; necrotic cells at 8 µM (A549 [6]): 5.87%; necrotic cells at 4 µM (A549 [7]): 5.13%; Activity (A549 [8]): 3.56%; Activity (A549 [9]): 5.25%; Activity (A549 [10]): 18.87%; Activity (A549 [11]): 11.51%; necrotic cells at 2 µM (A549 [12]): 4.26%; viability at 8 µM (A549 [13]): 65.3%; viability at 2 µM (A549 [14]): 77%; viability at 1 µM (A549 [15]): 90.7%; Activity (A549 [16]): 1.32%; Activity (A549 [17]): 25.25%; Activity (A549 [19]): 6.19%
Cc1ccccc1Cn1cc(COc2ccc3c(=O)ccoc3c2)nn1 | > 100 | > 100 | > 100 | 15.3 | > 100 | > 100 | > 300 | 
N#Cc1cccc(Cn2cc(COc3ccc4c(=O)ccoc4c3)nn2)c1 | > 100 | 14.3 | > 100 | > 100 | > 100 | 24.4 | > 300 | 
O=c1ccoc2cc(OCc3cn(Cc4cccc(Cl)c4)nn3)ccc12 | > 100 | 13.7 | > 100 | > 100 | 12.9 | 28.4 | > 300 | 
COc1ccc(Cn2cc(COc3ccc4c(=O)ccoc4c3)nn2)cc1 | > 100 | 16.5 | > 100 | 14.4 | 20.4 | 56.6 | > 300 | 
CC(C)(C)c1ccc(Cn2cc(COc3ccc4c(=O)ccoc4c3)nn2)cc1 | > 100 | > 100 | > 100 | 17.6 | 28.8 | > 100 | > 300 | 
O=c1ccoc2cc(OCc3cn(Cc4ccccc4)nn3)ccc12 | > 100 | > 100 | > 100 | > 100 | 42.9 | > 100 | > 300 | 
O=c1ccoc2cc(OCc3cn(Cc4cccc(Br)c4)nn3)ccc12 | > 100 | > 100 | > 100 | > 100 | > 100 | 17.6 | > 300 | 
O=c1ccoc2cc(OCc3cn(Cc4cccc([N+](=O)[O-])c4)nn3)ccc12 | > 100 | 9.45 | > 100 | 17.3 | > 100 | 14.1 | > 300 | Activity (A549 [4]): 6.36%; viability at 4 µM (A549 [5]): 74.7%; necrotic cells at 8 µM (A549 [6]): 4.16%; necrotic cells at 4 µM (A549 [7]): 5.44%; Activity (A549 [8]): 5.68%; Activity (A549 [9]): 3.39%; Activity (A549 [10]): 13.55%; Activity (A549 [11]): 10.87%; necrotic cells at 2 µM (A549 [12]): 5.68%; viability at 8 µM (A549 [13]): 70.6%; viability at 2 µM (A549 [14]): 80.1%; viability at 1 µM (A549 [15]): 86.7%; Activity (A549 [16]): 3%; Activity (A549 [17]): 21.54%; Activity (A549 [19]): 8.07%
O=c1ccoc2cc(OCc3cn(Cc4ccc(F)cc4)nn3)ccc12 | > 100 | > 100 | > 100 | 12 | 11.2 | 14.4 | > 300 | 
O=c1ccoc2cc(OCc3cn(Cc4cccc(F)c4)nn3)ccc12 | > 100 | > 100 | > 100 | 7.55 | > 100 | > 100 | > 300 | 
O=c1ccoc2cc(OCc3cn(Cc4ccccc4Cl)nn3)ccc12 |  | > 100 | > 100 | > 100 | 23.5 | 19.7 | > 300 | 
C#CCOc1ccc2c(=O)ccoc2c1 | > 100 | > 100 | > 100 | 64.7 | > 100 | 58.5 | > 300 | 
